Laboratory results taken from ChEMBL document CHEMBL4825665, “Effective degradation of EGFRL858R+T790M mutant proteins by CRBN-based PROTACs through both proteosome and autophagy/lysosome degradation systems” (Eur J Med Chem, 2021).
Activity calls are given as the source filed them. No cut-off for these calls is given here.

Columns and labels:
[1] = system: Protein cereblon/Epidermal growth factor receptor (Homo sapiens), P00533+Q96SW2 [L858R,T790M]; assay: Protac activity at CRBN/EGFR L858R/T790M mutant in human NCI-H1975 cells assessed as induction of EGFR degradation at 30 to 500 nM by Western blot assay; type: cell-based; conditions: dose 30-500 nM, time 16-48 hrs, TDE = time-dependent effect
[2] = target: T1, Protein cereblon/Epidermal growth factor receptor (Homo sapiens, UniProt P00533+Q96SW2); assay: Protac activity at CRBN/EGFR in human NCI-H1975 cells assessed as induction of EGFR degradation by Western blot assay; type: cell-based
[3] = system: Protein cereblon/Epidermal growth factor receptor (Homo sapiens), P00533+Q96SW2 [L858R,T790M]; assay: Protac activity at CRBN/EGFR L858R/T790M mutant in human NCI-H1975 cells assessed as induction of EGFR degradation at 0.3 uM pre-incubated for 2 hrs in the presence of MLN4924 and measured after 16 hrs by Western blot assay; type: cell-based; conditions: time 18.0 hrs
[4] = system: Protein cereblon/Epidermal growth factor receptor (Homo sapiens), P00533+Q96SW2 [L858R,T790M]; assay: Protac activity at CRBN/EGFR L858R/T790M mutant in human NCI-H1975 cells assessed as increase in ratio of LC3B2 to LC3B1 under serum starvation condition at 0.3 uM measured after 16 hrs by Western blot assay; type: cell-based
Procedure, shortened: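 H1975 cells in RPMI 1640 with 10% serum. Autophagy was read by Western blot as the LC3B II/LC3B I ratio. Serum-free medium and rapamycin served as autophagy-inducing positive controls, and rapamycin was also combined with degrader. Where pretreatment applied, compounds were added for 2 h before a 16 h PROTAC treatment.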

[5] = system: Protein cereblon/Epidermal growth factor receptor (Homo sapiens), P00533+Q96SW2 [L858R,T790M]; assay: Protac activity at CRBN/EGFR L858R/T790M mutant in human NCI-H1975 cells assessed as induction of EGFR degradation at 300 nM measured after 8 to 72 hrs by Western blot assay relative to control; type: cell-based; conditions: time 8-72 hrs
[6] = target: T1, Protein cereblon/Epidermal growth factor receptor; assay: Protac activity at CRBN/EGFR in human A549 cells assessed as induction of EGFR degradation by Western blot assay; type: cell-based
[7] = target: T1, Protein cereblon/Epidermal growth factor receptor; assay: Protac activity at CRBN/EGFR in mouse BaF3 cells assessed as induction of EGFR degradation by Western blot assay; type: cell-based
[8] = system: Protein cereblon/Epidermal growth factor receptor (Homo sapiens), P00533+Q96SW2 [L858R,T790M]; assay: Protac activity at CRBN/EGFR L858R/T790M mutant in human NCI-H1975 cells assessed as induction of EGFR degradation at 0.3 uM pre-incubated for 2 hrs in the presence of Bafilomycin A1 and measured after 16 hrs by Western blot assay; type: cell-based; conditions: time 18.0 hrs
[9] = system: NCI-H1975; assay: Cell cycle arrest in human NCI-H1975 cells expressing EGFR L858R/T790M mutant assessed as decrease of cell population in S phase at […] measured after 48 hrs by RNaseA/propidium iodide staining based flow cytometry; type: functional; conditions: dose lower 0.03 nM
Procedure, shortened: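 H1975 cells (1 × 10⁵/well, 6-well plates) treated one day after seeding at the indicated concentrations for 48 h. Washed in cold PBS, fixed in cold ethanol at −20 °C for over 24 h, then stained with PI/RNase for 30 min at 37 °C in the dark. Phase distribution measured by flow cytometry.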

[10] = system: Protein cereblon/Epidermal growth factor receptor (Homo sapiens), P00533+Q96SW2 [UNDEFINED MUTATION]; assay: Protac activity at CRBN/EGFR exon19 deletion/T790M mutant in human PC-9 cells transfected with BRCA1 assessed as induction of EGFR degradation at 1 to 1000 nM measured after 48 hrs by Western blot assay; type: cell-based; conditions: dose 1-1000 nM
Procedure, shortened: (§1)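 Cells seeded at 1-3X10^5/well and treated one day later with compounds at the concentrations and times given. Lysed in RIPA buffer with protease inhibitors. 15 µg protein run on 8% SDS-PAGE, transferred to nitrocellulose, probed for EGFR or phospho-EGFR, ECL detection. Lung lines kept in RPMI 1640 with 10% fetal calf serum, 37 °C, 5% CO2. DC50 is an estimated value. Repeated more than 3 times.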

[11] = system: Protein cereblon/Epidermal growth factor receptor (Homo sapiens), P00533+Q96SW2 [L858R,T790M]; assay: Protac activity at CRBN/EGFR L858R/T790M mutant in human NCI-H1975 cells assessed as induction of EGFR degradation at 50 nM measured after 16 hrs by Western blot assay; type: cell-based; procedure, shortened: as §1
[12] = system: BJ; assay: Cytotoxicity against human BJ cells assessed as inhibition of cell growth measured after 72 hrs by CCK-8 assay; type: cell-based
Procedure, shortened: (§2)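 Cells seeded at 3000 cells/well in 96-well plates and treated with graded compound concentrations one day later for 72 h. CCK-8 was added for 1–4 h and absorbance read at 450 nm. Lung cancer lines were kept in RPMI 1640 with 10% fetal calf serum at 37 °C and 5% CO₂.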

[13] = system: Protein cereblon/Epidermal growth factor receptor (Homo sapiens), P00533+Q96SW2 [UNDEFINED MUTATION]; assay: Protac activity at CRBN/EGFR exon 19 deletion mutant in human PC-9 cells assessed as induction of EGFR degradation at >10 nM measured after 48 hrs by Western blot assay; type: cell-based; conditions: dose nM >10, time 48.0 hrs; procedure, shortened: as §1
[14] = target: T1, Protein cereblon/Epidermal growth factor receptor; assay: Protac activity at CRBN/EGFR in human PC-9 cells assessed as induction of EGFR degradation by Western blot assay relative to control; type: cell-based
Procedure, shortened: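 PC9 cells (EGFR Ex19del) seeded at 1–3 × 10⁵/well in 12-well plates and treated the next day with graded degrader concentrations for 48 h. Lysed in RIPA buffer with protease inhibitors, 15 µg protein resolved on 8% SDS-PAGE, and EGFR detected by immunoblot with ECL. DC50 estimated from blots; experiments repeated more than 3 times.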

[15] = system: A549; assay: Antiproliferative activity against human A549 cells assessed as inhibition of cell growth measured after 72 hrs by CCK-8 assay; type: functional, cell-based; conditions: A549, 72 h; procedure, shortened: as §2
[16] = system: PC-9; assay: Antiproliferative activity against human PC-9 cells assessed as inhibition of cell growth measured after 72 hrs by CCK-8 assay; type: functional, cell-based; conditions: PC-9, 72 h; procedure, shortened: as §2
[17] = system: NCI-H1975; assay: Inhibition of cell invasion in human NCI-H1975 cells expressing EGFR L858R/T790M mutant assessed at 500 nM measured after 42 hrs by transwell assay; type: functional; set-up: scale not given: the % may be the effect or the level left
Procedure, shortened: (§3)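 GFP-expressing H1975 cells were trypsinised and resuspended in serum-free medium containing compound. Seeded into Matrigel-coated transwell inserts (8 µm pores) above RPMI 1640 full growth medium, at 37 °C and 5% CO₂. Invaded cells imaged by fluorescence microscopy in five random fields per insert and counted. Three independent repeats.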

[18] = system: NCI-H1975; assay: Antimigratory activity in human NCI-H1975 cells expressing EGFR L858R/T790M mutant at 300 to 500 nM measured after 24 hrs by wound healing assay; type: functional, cell-based; conditions: dose 300-500 nM
Procedure, shortened: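 H1975 cells seeded in 24-well plates, scratched at confluence with a pipette tip 24 h later and washed three times with PBS. Then incubated with degrader at 300 or 500 nM. Six photos per well taken at set time points, and the uncovered wound area quantified.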

[19] = system: Protein cereblon/Epidermal growth factor receptor (Homo sapiens), P00533+Q96SW2 [L858R,T790M]; assay: Protac activity at CRBN/EGFR L858R/T790M mutant in human NCI-H1975 cells assessed as induction of EGFR degradation at 30 nM measured after 16 hrs by Western blot assay; type: cell-based; procedure, shortened: as §1
[20] = system: NCI-H1975; assay: Inhibition of cell invasion in human NCI-H1975 cells expressing EGFR L858R/T790M mutant assessed at 500 nM measured after 18 hrs by transwell assay; type: functional; set-up: scale not given: the % may be the effect or the level left; procedure, shortened: as §3

| Compound | Activity [1] | DC50 [2] [nM] | Activity [3] | Activity [4] | Activity [5] [%] | DC50 [6] | DC50 [7] [nM] | Activity [8] | Activity [9] | Activity [10] | Activity [11] | IC50 [12] [nM] | Activity [13] | %max [14] [%] | IC50 [15] [nM] | IC50 [16] [nM] | Activity [17] [%] | Activity [18] | Activity [19] | Activity [20] [%] |
| --- | --- | --- | --- | --- | --- | --- | --- | --- | --- | --- | --- | --- | --- | --- | --- | --- | --- | --- | --- | --- |
| C=CC(=O)Nc1cc2c(Nc3ccc(F)c(Cl)c3)ncnc2cc1OCCCN1CCN(C(=O)CCCCCNc2cccc3c2C(=O)N(C2CCC(=O)NC2=O)C3=O)CC1 (centres undefined) | Tde | 30 | inactive | Active | 98 | Not Active | 100 | inactive | Active | inactive | Active | > 10000 | Dose-Dependent Effect | 40 | > 10000 | 2.6 | – | – | – | – |
| C=CC(=O)Nc1cc2c(Nc3ccc(F)c(Cl)c3)ncnc2cc1OCCCN1CCN(C(=O)CCCCCCNc2cccc3c2C(=O)N(C2CCC(=O)NC2=O)C3=O)CC1 (centres undefined) | Tde | < 30 | inactive | Active | 98 | Not Active | 100 | inactive | Active | inactive | – | > 10000 | Dose-Dependent Effect | – | > 10000 | 3.94 | 40 | Active | Active | 38 |
